Here are results for 2 compounds from paper PMC7246176 (Nature chemical biology, 2020).

The target of one data set is T1, DCLK2 (Homo sapiens, UniProt Q8N568).
T1 sequence (Q8N568 1-766): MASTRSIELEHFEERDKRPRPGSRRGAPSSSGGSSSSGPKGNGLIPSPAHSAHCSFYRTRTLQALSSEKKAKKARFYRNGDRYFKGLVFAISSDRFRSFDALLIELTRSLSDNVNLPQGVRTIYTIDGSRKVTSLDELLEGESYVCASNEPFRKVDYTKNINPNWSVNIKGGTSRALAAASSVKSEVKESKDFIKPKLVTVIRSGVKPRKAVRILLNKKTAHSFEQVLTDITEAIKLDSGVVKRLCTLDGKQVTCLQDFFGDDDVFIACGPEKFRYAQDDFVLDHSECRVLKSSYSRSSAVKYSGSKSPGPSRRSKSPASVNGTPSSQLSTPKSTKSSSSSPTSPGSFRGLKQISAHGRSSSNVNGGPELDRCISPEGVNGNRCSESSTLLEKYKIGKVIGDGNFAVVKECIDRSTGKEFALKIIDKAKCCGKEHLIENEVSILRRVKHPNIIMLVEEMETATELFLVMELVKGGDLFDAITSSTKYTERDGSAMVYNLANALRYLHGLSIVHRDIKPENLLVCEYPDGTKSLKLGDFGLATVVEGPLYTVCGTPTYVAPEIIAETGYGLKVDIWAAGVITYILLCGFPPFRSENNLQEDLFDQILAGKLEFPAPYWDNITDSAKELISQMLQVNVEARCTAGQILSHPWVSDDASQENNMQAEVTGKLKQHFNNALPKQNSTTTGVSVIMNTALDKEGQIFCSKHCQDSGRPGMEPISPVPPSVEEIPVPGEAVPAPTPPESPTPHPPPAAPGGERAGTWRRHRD
The data set is described as follows: DCLK2 KINOMEscan binding assay. In short, it runs like this:
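KINOMEscan competition binding run by a contract lab. Test compound in 12-point dose response, top concentration 10 μM. Values are the mean of n = 2 biologically independent samples.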

The subject of another data set is PANFR0029_T2. As to the kind of experiment: Patient-derived pancreatic organoid viability, PANFR0029_T2. The note with it: read-out: PANFR0029_T2 3D organoid culture IC50. The class given is cell-based, human. In short, it runs like this:
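Patient-derived PDAC organoids were dissociated to single cells and plated at 1000 viable cells/well in complete organoid medium with 10% Matrigel, in ultra-low-attachment 384-well plates. After 24 h, compound was added by digital dispenser, then 7 days incubation. Read-out was CellTiter-Glo 3D luminescence after 1 h shaking at room temperature, normalized to DMSO wells for each culture.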

The target in data set [1] is T2, purified, recombinant DCLK1 kinase domain (Homo sapiens, UniProt O15075).
T2 sequence (O15075 351-689 isoform O15075-2): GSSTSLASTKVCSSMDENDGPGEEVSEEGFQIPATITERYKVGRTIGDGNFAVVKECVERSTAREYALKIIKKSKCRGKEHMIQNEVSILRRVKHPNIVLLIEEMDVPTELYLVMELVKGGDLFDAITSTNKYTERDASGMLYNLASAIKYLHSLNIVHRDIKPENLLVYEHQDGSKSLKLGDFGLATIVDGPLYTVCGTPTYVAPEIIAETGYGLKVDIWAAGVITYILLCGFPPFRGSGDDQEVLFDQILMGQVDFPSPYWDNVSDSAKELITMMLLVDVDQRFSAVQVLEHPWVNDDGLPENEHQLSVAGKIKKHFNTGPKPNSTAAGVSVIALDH
As to the kind of experiment: DCLK1 isothermal titration calorimetry. The class given is binding. A general note: In ITC the heat of successive injections is recorded.

Data set [2] is described as follows: Maximum dose tolerability evaluation in mice. The note with it: doses up to 100 mg/kg, oral gavage daily for two weeks, no adverse effects, no loss of body weight. The class given is in vivo, C57B6/6J mice.
The target of data set [3] is T3, ERK5 (Homo sapiens, UniProt Q13164). As to the kind of experiment: ERK5 KINOMEscan binding assay.
In the next data set the test system is rat hippocampal neurons. The data set is described as follows: Rat primary hippocampal neuron viability. The class given is cell-based. The note with it: concentrations up to 10 μM, 24 hours. In short, it runs like this:
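Rat primary hippocampal neurons on poly-L-lysine-coated coverslips were treated at DIV6 for 24 h with DMSO or test compound. They were then fixed in glutaraldehyde-containing cytoskeleton buffer with Triton X-100, followed by NaBH4, permeabilized in TBS with 0.5% Triton X-100, and processed for immunofluorescence.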

For data set [4], the target named is T3, ERK5. As to the kind of experiment: ERK5 cellular kinase assay in HeLa cells. The class given is cell-based.
Data set [5] deals with T3, ERK5. As to the kind of experiment: ERK5 32P-ATP kinase assay. The class given is biochemical. The note with it: ERK5 kinase assay IC50, 32P-ATP; Table 1.
A further data set relates to zebrafish. The data set is described as follows: Toxicity evaluation during zebrafish embryonic development. The data set is classed as in vivo. The note with it: days 1 to 8 post-fertilization, in fish water at concentrations up to 10 μM.

Where two headings read alike, the source gives them in different places.

T3 sequence (Q13164 whole entry): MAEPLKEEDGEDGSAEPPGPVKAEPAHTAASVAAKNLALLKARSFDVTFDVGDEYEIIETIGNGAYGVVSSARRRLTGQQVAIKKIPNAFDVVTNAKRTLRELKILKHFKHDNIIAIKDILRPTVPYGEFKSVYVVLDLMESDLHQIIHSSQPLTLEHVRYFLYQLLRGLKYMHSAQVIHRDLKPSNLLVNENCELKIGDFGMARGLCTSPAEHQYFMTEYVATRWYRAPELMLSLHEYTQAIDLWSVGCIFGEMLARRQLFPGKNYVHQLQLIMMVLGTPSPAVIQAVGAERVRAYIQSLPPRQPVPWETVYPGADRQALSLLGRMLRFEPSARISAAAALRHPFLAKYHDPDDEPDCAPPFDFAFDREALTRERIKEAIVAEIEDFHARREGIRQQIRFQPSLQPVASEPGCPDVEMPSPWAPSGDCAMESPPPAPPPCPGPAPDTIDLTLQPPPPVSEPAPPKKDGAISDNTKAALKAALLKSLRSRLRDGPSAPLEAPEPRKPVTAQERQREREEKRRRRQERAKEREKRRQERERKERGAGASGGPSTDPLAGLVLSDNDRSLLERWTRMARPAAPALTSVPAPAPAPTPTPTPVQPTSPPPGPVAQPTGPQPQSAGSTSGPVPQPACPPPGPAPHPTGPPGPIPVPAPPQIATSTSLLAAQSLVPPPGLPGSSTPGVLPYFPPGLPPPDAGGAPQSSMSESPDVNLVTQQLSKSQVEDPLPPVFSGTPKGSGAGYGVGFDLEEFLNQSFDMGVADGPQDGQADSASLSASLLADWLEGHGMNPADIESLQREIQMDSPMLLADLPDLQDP

As for `COc1cc(N2CCN(C)CC2)ccc1Nc1ncc2c(n1)N(C)c1ccccc1C(=O)N2CC(F)(F)F` [DCLK1-IN-1], the IC50 (as a rule, the concentration that gives 50% inhibition) at DCLK2 was 0.031 µM; in the data set with PANFR0029_T2 (Homo sapiens, 168 h) it was above 20 µM; at ERK5 [3] it was 1.8 µM; against ERK5 [4] it was 5.36 µM; against ERK5 [5] it was 4 µM. In addition, the Kd (commonly the concentration at which binding is half-saturated) in data set [1] (ITC Kd, purified recombinant DCLK1 protein, Table 1) amounted to 0.055 µM; in [1] (Kd, ITC, 20 μM DCLK1, 200 μM compound, Supplementary Table 2 and text), 0.109 µM. Also, the “tolerability (maximum tolerated dose study)” value in data set [2] is recorded as “well-tolerated”. Further, the “effect on neuronal viability” value in the data set with rat hippocampal neurons is recorded as “no effect on neuronal viability”. Besides, the “effect on zebrafish CNS or other organ system development” value with zebrafish was “no discernable effect”.

In the case of `CCOc1cc(N2CCC(O)CC2)ccc1Nc1ncc2c(n1)N(C)c1ccccc1C(=O)N2C` [XMD8-92], the IC50 is 3.6 µM on DCLK2 (read-out: DCLK2 binding assay IC50, KINOMEscan) and 7.03 µM in the data set with PANFR0029_T2 (viability, 7 d, DCLK1-negative organoids).
